Test results from ChEMBL document CHEMBL1135739, “Radiolabeled amino acids for tumor imaging with PET: radiosynthesis and biological evaluation of 2-amino-3-[18F]fluoro-2-methylpropanoic acid and 3-[18F]fluoro-2-methyl-2-(methylamino)propanoic acid” (J Med Chem, 2002).

Assays:
Rattus norvegicus [1] = organism: Rattus norvegicus; assay: Radioactivity distribution in muscle of normal fischer rat after injection of [18F]fluoro-2-methylpropanoic acid after 30 min.; format: ADME, organism-based, Muscle tissue; conditions: in vivo, 0.5 h
Summary of the method: (§1)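 Male Fischer 344 rats (200–250 g), fed ad libitum, anesthetized with intramuscular ketamine:xylazine (1:1, 0.1 mL/100 g). About 85 μCi tracer in 0.3 mL sterile water was given by tail-vein catheter. Groups of four were killed at 5, 30, 60 or 120 min. Tissues were weighed and gamma-counted against dose standards, decay-corrected, and expressed as %ID/g (mean ± standard error).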

Rattus norvegicus [2] = organism: Rattus norvegicus; assay: Radioactivity distribution in tumor of tumor-bearing fischer rat after injection of [18F]fluoro-2-methylpropanoic acid after 5 min; format: ADME, organism-based; conditions: in vivo
Summary of the method: (§2)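 Male Fischer rats had 4×10^4 9L gliosarcoma cells implanted stereotactically into the brain, 3 mm right of midline, 1 mm anterior to bregma, 5 mm deep. They were used 17–19 days later. Awake, restrained rats got ~35 μCi in 0.3 mL sterile water by tail vein and were killed at 5, 60 or 120 min. Tissues, tumor and contralateral brain were gamma-counted, decay-corrected, as %ID/g, mean ± SE, n = 4–5.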

Rattus norvegicus [3] = organism: Rattus norvegicus; assay: Radioactivity distribution in testis of normal fischer rat after injection of [18F]fluoro-2-methylpropanoic acid after 5 min.; format: ADME, organism-based; conditions: in vivo
Summary of the method: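 Male Fischer 344 rats (200–250 g), fed ad libitum, under intramuscular ketamine:xylazine anesthesia, got ~85 μCi radiotracer in 0.3 mL sterile water by tail-vein catheter. Groups of four were killed at 5, 30, 60 or 120 min. Dissected tissues were weighed and gamma-counted with dose standards. Counts were decay-corrected and given as %ID/g, mean ± standard error. Tissues were compared by one-way ANOVA.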

Rattus norvegicus [4] = organism: Rattus norvegicus; assay: Radioactivity distribution in pancreas of normal fischer rat after injection of [18F]fluoro-2-methylpropanoic acid after 30 min.; format: ADME, organism-based; conditions: in vivo, 0.5 h; summary of the method: as §1
Rattus norvegicus [5] = organism: Rattus norvegicus; assay: Radioactivity distribution in brain of normal fischer rat after injection of [18F]fluoro-2-methylpropanoic acid after 30 min.; format: ADME, organism-based; conditions: in vivo, 0.5 h
Summary of the method: (§3)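 Normal male Fischer 344 rats (200–250 g), anesthetized with i.m. ketamine:xylazine (1:1), got ~85 μCi of tracer in 0.3 mL sterile water i.v. via tail-vein catheter. Groups of four were killed at 5, 30, 60 or 120 min. Tissues were weighed and gamma-counted against dose standards, and counts were decay-corrected to %ID/g. Results are mean ± standard error (n = 4), compared by one-way ANOVA.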

Rattus norvegicus [6] = organism: Rattus norvegicus; assay: Radioactivity distribution in blood of tumor-bearing fischer rat after injection of [18F]fluoro-2-methylpropanoic acid after 5 min; format: ADME, organism-based; conditions: in vivo
Summary of the method: (§4)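 Male Fischer 344 rats carried intracranial 9L gliosarcoma, implanted stereotactically (4×10^4 cells) and used 17–19 days later. Awake restrained rats got ~35 μCi of tracer in 0.3 mL sterile water by tail-vein injection and were killed at 5, 60 or 120 min. Tissues were weighed and gamma-counted, and counts were decay-corrected to %ID/g. Results are mean ± standard error; n = 4 at 5 and 120 min, n = 5 at 60 min.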

Rattus norvegicus [7] = organism: Rattus norvegicus; assay: Radioactivity distribution in pancreas of normal fischer rat after injection of [18F]fluoro-2-methylpropanoic acid after 120 min.; format: ADME, organism-based; conditions: in vivo, 2 h; summary of the method: as §1
Rattus norvegicus [8] = organism: Rattus norvegicus; assay: Radioactivity distribution in bone of normal fischer rat after injection of [18F]fluoro-2-methylpropanoic acid after 5 min.; format: ADME, organism-based, Bone element; conditions: in vivo; summary of the method: as §3
Rattus norvegicus [9] = organism: Rattus norvegicus; assay: Radioactivity distribution in heart of normal fischer rat after injection of [18F]fluoro-2-methylpropanoic acid after 5 min.; format: ADME, organism-based; conditions: in vivo; summary of the method: as §3
Rattus norvegicus [10] = organism: Rattus norvegicus; assay: Radioactivity distribution in lung of tumor-bearing fischer rat after injection of [18F]fluoro-2-methylpropanoic acid after 60 min; format: ADME, organism-based; conditions: in vivo, 1 h
Summary of the method: (§5)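 Male Fischer 344 rats carried intracranial 9L gliosarcoma, stereotactically implanted (4×10^4 cells) and used 17–19 days later. Awake, restrained animals received about 35 μCi tracer in 0.3 mL sterile water via the tail vein and were killed at 5, 60 or 120 min (n = 4–5). Tissues were weighed, gamma-counted, decay-corrected and reported as %ID/g ± standard error.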

Rattus norvegicus [11] = organism: Rattus norvegicus; assay: Radioactivity distribution in lung of normal fischer rat after injection of [18F]fluoro-2-methylpropanoic acid after 120 min.; format: ADME, organism-based; conditions: in vivo, 2 h; summary of the method: as §1
Rattus norvegicus [12] = organism: Rattus norvegicus; assay: Radioactivity distribution in testis of tumor-bearing fischer rat after injection of [18F]fluoro-2-methylpropanoic acid after 5 min; format: ADME, organism-based; conditions: in vivo; summary of the method: as §2
Rattus norvegicus [13] = organism: Rattus norvegicus; assay: Radioactivity distribution in heart of tumor-bearing fischer rat after injection of [18F]fluoro-2-methylpropanoic acid after 120 min; format: ADME, organism-based; conditions: in vivo, 2 h; summary of the method: as §4
Rattus norvegicus [14] = organism: Rattus norvegicus; assay: Radioactivity distribution in pancreas of tumor-bearing fischer rat after injection of [18F]fluoro-2-methylpropanoic acid after 120 min; format: ADME, organism-based; conditions: in vivo, 2 h; summary of the method: as §5
Rattus norvegicus [15] = organism: Rattus norvegicus; assay: Radioactivity distribution in kidney of tumor-bearing fischer rat after injection of [18F]fluoro-2-methylpropanoic acid after 120 min; format: ADME, organism-based; conditions: in vivo, 2 h; summary of the method: as §5
Rattus norvegicus [16] = organism: Rattus norvegicus; assay: Radioactivity distribution in pancreas of normal fischer rat after injection of [18F]fluoro-2-methylpropanoic acid after 5 min.; format: ADME, organism-based; conditions: in vivo; summary of the method: as §1
Rattus norvegicus [17] = organism: Rattus norvegicus; assay: Radioactivity distribution in heart of tumor-bearing fischer rat after injection of [18F]fluoro-2-methylpropanoic acid after 5 min; format: ADME, organism-based; conditions: in vivo; summary of the method: as §4
Rattus norvegicus [18] = organism: Rattus norvegicus; assay: Radioactivity distribution in liver of tumor-bearing fischer rat after injection of [18F]fluoro-2-methylpropanoic acid after 60 min; format: ADME, organism-based; conditions: in vivo, 1 h; summary of the method: as §5
Rattus norvegicus [19] = organism: Rattus norvegicus; assay: Radioactivity distribution in bone of tumor-bearing fischer rat after injection of [18F]fluoro-2-methylpropanoic acid after 120 min; format: ADME, organism-based, Bone element; conditions: in vivo, 2 h; summary of the method: as §4
Rattus norvegicus [20] = organism: Rattus norvegicus; assay: Radioactivity distribution in pancreas of tumor-bearing fischer rat after injection of [18F]-fluoro-2-methylpropanoic acid after 5 min; format: ADME, organism-based; conditions: in vivo; summary of the method: as §5
Rattus norvegicus [21] = organism: Rattus norvegicus; assay: Radioactivity distribution in blood of normal fischer rat after injection of [18F]fluoro-2-methylpropanoic acid after 5 min.; format: ADME, organism-based; conditions: in vivo; summary of the method: as §3
Rattus norvegicus [22] = organism: Rattus norvegicus; assay: Radioactivity distribution in bone of normal fischer rat after injection of [18F]-fluoro-2-methylpropanoic acid after 30 min.; format: ADME, organism-based, Bone element; conditions: in vivo, 0.5 h; summary of the method: as §3
Rattus norvegicus [23] = organism: Rattus norvegicus; assay: Radioactivity distribution in brain of normal fischer rat after injection of [18F]fluoro-2-methylpropanoic acid after 60 min.; format: ADME, organism-based; conditions: in vivo, 1 h; summary of the method: as §3
Rattus norvegicus [24] = organism: Rattus norvegicus; assay: Radioactivity distribution in heart of normal fischer rat after injection of [18F]fluoro-2-methylpropanoic acid after 120 min.; format: ADME, organism-based; conditions: in vivo, 2 h; summary of the method: as §3
Rattus norvegicus [25] = organism: Rattus norvegicus; assay: Radioactivity distribution in lung of normal fischer rat after injection of [18F]fluoro-2-methylpropanoic acid after 5 min.; format: ADME, organism-based; conditions: in vivo; summary of the method: as §1
Rattus norvegicus [26] = organism: Rattus norvegicus; assay: Radioactivity distribution in kidney of normal fischer rat after injection of [18F]fluoro-2-methylpropanoic acid after 120 min.; format: ADME, organism-based; conditions: in vivo, 2 h; summary of the method: as §3
Rattus norvegicus [27] = organism: Rattus norvegicus; assay: Radioactivity distribution in blood of tumor-bearing fischer rat after injection of [18F]fluoro-2-methylpropanoic acid after 60 min; format: ADME, organism-based; conditions: in vivo, 1 h; summary of the method: as §4
Rattus norvegicus [28] = organism: Rattus norvegicus; assay: Radioactivity distribution in bone of normal fischer rat after injection of [18F]fluoro-2-methylpropanoic acid after 60 min.; format: ADME, organism-based, Bone element; conditions: in vivo, 1 h; summary of the method: as §3
Rattus norvegicus [29] = organism: Rattus norvegicus; assay: Radioactivity distribution in liver of normal fischer rat after injection of [18F]fluoro-2-methylpropanoic acid after 60 min.; format: ADME, organism-based; conditions: in vivo, 1 h; summary of the method: as §1
Rattus norvegicus [30] = organism: Rattus norvegicus; assay: Radioactivity distribution in brain of normal fischer rat after injection of [18F]fluoro-2-methylpropanoic acid after 5 min.; format: ADME, organism-based; conditions: in vivo; summary of the method: as §3
Rattus norvegicus [31] = organism: Rattus norvegicus; assay: Radioactivity distribution in blood of normal fischer rat after injection of [18F]fluoro-2-methylpropanoic acid after 30 min.; format: ADME, organism-based; conditions: in vivo, 0.5 h; summary of the method: as §3
Rattus norvegicus [32] = organism: Rattus norvegicus; assay: Radioactivity distribution in lung of normal fischer rat after injection of [18F]-fluoro-2-methylpropanoic acid after 60 min.; format: ADME, organism-based; conditions: in vivo, 1 h; summary of the method: as §1
Rattus norvegicus [33] = organism: Rattus norvegicus; assay: Radioactivity distribution in blood of tumor-bearing fischer rat after injection of [18F]fluoro-2-methylpropanoic acid after 120 min; format: ADME, organism-based; conditions: in vivo, 2 h; summary of the method: as §4
Rattus norvegicus [34] = organism: Rattus norvegicus; assay: Radioactivity distribution in liver of normal fischer rat after injection of [18F]fluoro-2-methylpropanoic acid after 30 min.; format: ADME, organism-based; conditions: in vivo, 0.5 h; summary of the method: as §1

CC(N)(C[18F])C(=O)O.Cl (centres undefined)
ID/g (Rattus norvegicus [1]): 0.22% | ID/g (Rattus norvegicus [2]): 0.91% | ID/g (Rattus norvegicus [3]): 0.17% | ID/g (Rattus norvegicus [4]): 2.93% | ID/g (Rattus norvegicus [5]): 0.05% | ID/g (Rattus norvegicus [6]): 0.72% | ID/g (Rattus norvegicus [7]): 2.48% | ID/g (Rattus norvegicus [8]): 0.27% | ID/g (Rattus norvegicus [9]): 0.29% | ID/g (Rattus norvegicus [10]): 0.38% | ID/g (Rattus norvegicus [11]): 0.37% | ID/g (Rattus norvegicus [12]): 0.22% | ID/g (Rattus norvegicus [13]): 0.22% | ID/g (Rattus norvegicus [14]): 1.42% | ID/g (Rattus norvegicus [15]): 3.64% | ID/g (Rattus norvegicus [16]): 3.46% | ID/g (Rattus norvegicus [17]): 0.4% | ID/g (Rattus norvegicus [18]): 0.66% | ID/g (Rattus norvegicus [19]): 0.16% | ID/g (Rattus norvegicus [20]): 5.31% | ID/g (Rattus norvegicus [21]): 0.53% | ID/g (Rattus norvegicus [22]): 0.22% | ID/g (Rattus norvegicus [23]): 0.06% | ID/g (Rattus norvegicus [24]): 0.23% | ID/g (Rattus norvegicus [25]): 0.55% | ID/g (Rattus norvegicus [26]): 2.97% | ID/g (Rattus norvegicus [27]): 0.26% | ID/g (Rattus norvegicus [28]): 0.19% | ID/g (Rattus norvegicus [29]): 0.5% | ID/g (Rattus norvegicus [30]): 0.04% | ID/g (Rattus norvegicus [31]): 0.25% | ID/g (Rattus norvegicus [32]): 0.44% | ID/g (Rattus norvegicus [33]): 0.16% | ID/g (Rattus norvegicus [34]): 0.56%
